TCR CD3 inh: human TCR-CD3 binding inhibition. AID 651800. 360,000 tested, 0.37% active. inhibition, % at 9.4 µM. TAMRA-labeled TCR probe fluorescence, biochemical; in the data active = inhibition above about 19%;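 note: recombinant mutant TCR 2C K166C tagged with TAMRA read by polarization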
ABHD4 inh: inhibitors of mouse ABHD4 | Q8VD66 | purified mABHD4, FP-Rh probe fluorescence polarization | 370,000 tested, 0.54% active | AID 720543 | inhibition, % at 8.92 µM;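 active = inhibition exceeding the mean over every tested compound plus 3 SD, cut at about 30% in these data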
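Assay system: wild-type mouse ABHD4 protein; compound: single nominal dose of 8.92 µM, 0.89% DMSO final; schedule: 45 min + 60 min at 25 °C; measured by: FP readout, ex 525 nm / em 598 nm; evaluation: % inhibition of FP-Rh probe binding versus controls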
Tn6 DDE FP: disrupts Tn6 cyclic peptide binding to fibrin D-Dimer-E complex; Fibrin DD(E) TRITC-Tn6 fluorescence polarization displacement; inhibition, % at 8.3 µM; 370,000 tested, 0.21% active;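 active = inhibition above a per-campaign cutoff: mean of compounds within control limits plus 3 SD, cut at about 15% in these data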
Target sequence (P02675 whole entry, looked up): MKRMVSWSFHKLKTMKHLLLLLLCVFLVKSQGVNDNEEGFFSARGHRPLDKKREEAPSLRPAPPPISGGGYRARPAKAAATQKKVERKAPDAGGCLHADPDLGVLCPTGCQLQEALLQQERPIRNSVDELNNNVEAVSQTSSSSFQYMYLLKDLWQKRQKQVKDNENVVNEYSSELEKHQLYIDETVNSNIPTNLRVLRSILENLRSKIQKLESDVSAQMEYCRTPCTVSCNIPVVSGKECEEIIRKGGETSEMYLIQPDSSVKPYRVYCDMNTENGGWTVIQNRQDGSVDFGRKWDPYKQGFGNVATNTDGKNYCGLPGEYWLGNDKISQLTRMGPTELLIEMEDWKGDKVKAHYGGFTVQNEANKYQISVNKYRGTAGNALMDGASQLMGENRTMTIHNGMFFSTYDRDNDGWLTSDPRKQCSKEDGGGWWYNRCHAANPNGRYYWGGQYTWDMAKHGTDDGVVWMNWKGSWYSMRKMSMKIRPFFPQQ
HTRA1 inh: HTRA1 (human) protease inhibition; Q92743; recombinant HTRA1, FP-rhodamine activity-based probe, fluorescence polarization; inhibition, % at 5.96 µM; 340,000 tested, 0.5% active; in the data active = inhibition above about 36%
Tn7 DDE FP: inhibitors of Tn7 peptide binding to human fibrin DD(E); P02675; FP displacement of FITC-Tn7 peptide from fibrin DD(E); 0% = median of compound wells per plate; inhibition, % at 8.3 µM; 370,000 tested, 0.13% active;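 active = inhibition above the mean of compounds falling within the control limits plus 3 SD of them, cut at about 14% in these data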
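System: human fibrin DD(E); quantity: Fibrin-DD(E) at 2 µM final; also added: fluorescent Tn7 probe at 0.1 µM; compound dosing: single nominal test concentration of 8.3 µM per compound; schedule: 10 min preincubation, 3 h with tracer, room temperature; detection: fluorescence polarization of the labelled Tn7 tracer; repeats: one replicate per compound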
DDE Tn7 confirm: confirmation of inhibitors of Tn7 binding to human fibrin DD(E); shares compounds with Tn7 DDE FP; 460 tested, 5% active; inhibition, % at 8.3 µM; FP displacement of TRITC-Tn7 peptide from DD(E); 0% set at plate's compound-well median; AID 720628;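 active = inhibition above the campaign cutoff, the mean of compounds within control limits plus 3 SD, cut at about 14% in these data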;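 note: displacers lower polarization since freed probe rises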
Tn7 DDE ctr: counter-screen for inhibitors of Tn7 peptide binding to fibrin DD(E); inhibition, % at 8.3 µM; 460 tested, 3% active; AID 720633; shares compounds with Tn7 DDE FP; TRITC-Tn7 probe displacement, fluorescence polarization;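 active = inhibition above the cutoff, the mean of compounds lying between the control bounds plus 3 SD of those compounds, cut at about 17% in these data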
Hits are given with their value; - = inactive; . = no result shown. Compounds with a hit are over-represented: about 1.3% of the library has one in this group of screens.

SMILES	TCR CD3 inh	ABHD4 inh	Tn6 DDE FP	HTRA1 inh	Tn7 DDE FP	DDE Tn7 confirm	Tn7 DDE ctr
COc1cccc(C(=O)N/N=c2/oc3ccccc3cc2C(N)=O)c1	-	-	-	-	14.1	-	-
COc1ccc(NC(=O)CCC(=O)c2ccc(Cl)cc2)cn1	-	-	-	-	-	.	.
CCOC(=O)[C@H]1[C@H]2COc3ccccc3[C@@H]2N2C(=O)CN(Cc3ccc(C)cc3)C(=O)[C@@]12C	-	-	-	-	20.3	-	-
FC(F)(F)c1cc(CCN2CCNC[C@@H]2Cc2ccccc2)cc(C(F)(F)F)c1	-	-	-	-	-	.	.
CN(C)c1ccc(N=Nc2ccc(S(N)(=O)=O)cc2)cc1	-	-	-	-	-	.	.
CCOc1ccc(S(=O)(=O)n2cc(-c3ccc(F)cc3)c(N)n2)cc1	-	-	-	-	-	.	.
CSc1ccc(C2C(C(=O)c3ccco3)=C(O)C(=O)N2c2nnc(SC)s2)cc1 (stereo unspecified)	-	-	-	-	25.8	-	-
COCCn1c(COc2cccc(OC)c2)nnc1SCC(=O)NC1CCCCC1	-	-	-	-	18.6	-	-
CCN(CC)S(=O)(=O)c1cccc(C(=O)N/N=C2\CCCC(=O)C2)c1	-	-	-	-	25.3	-	-
COC(=O)COc1ccc(NC(=O)C(c2ccccc2)c2ccccc2)cc1	-	-	-	-	-	.	.
C#CCN1CC(COc2ccccc2)Oc2cccc(Oc3ccc(OC)cc3)c2S1(=O)=O (stereo unspecified)	-	-	-	.	14.2	-	-
C=CCNC(=O)CN(CCc1ccccc1)S(=O)(=O)c1ccccc1	-	-	-	-	15.8	-	-
COc1cc(/C=C2/C(=O)NN(c3cccc(C)c3)C2=O)cc([N+](=O)[O-])c1O	-	-	-	-	-	.	.
COC(=O)[C@]12C[C@H](CC(=O)NCc3cccs3)C(=O)N(CCC3=CCCCC3)C1=C[C@H](C1CCCC1)O[C@@H]2C	.	-	-	.	-	.	.
O=C(O)C1C2CCC1C(O)C2 (stereo unspecified)	-	-	-	-	17.1	-	-
COc1ccc(-n2nnnc2CNC(=O)C2CC(=O)N(c3ccc(F)cc3)C2)cc1 (stereo unspecified)	-	-	-	-	14.3	-	-
CC(C)C[C@H](NC(=O)c1nc[nH]c1C(=O)NC(c1ccccc1)c1ccccc1)C(=O)OCc1ccccc1	-	-	-	-	-	.	.
O=C(Cn1c(Cc2ccccc2)nc2ccccc21)NCc1ccc2c(c1)OCO2	-	-	-	-	14.5	-	-
CN(C)c1ccc(N=Nc2ccccc2C(=O)OCC(=O)NC2CCCC2)cc1	-	-	-	-	-	.	.
O=C1Nc2cc(S(=O)(=O)N3CCCC3)ccc2N2CCCC12 (stereo unspecified)	-	-	-	-	-	.	.
O=C(c1cc([N+](=O)[O-])ccc1Cl)N1CCN(c2ccc(F)cc2)CC1	-	-	-	-	-	.	.
CC12CCC(=O)N1c1c(sc3nc(N4CCOCC4)c4c(c13)CCCC4)C(=O)N2 (stereo unspecified)	-	-	-	-	-	.	.
O=C(CCCOc1ccc(Cl)cc1Cl)Nc1ccccn1	-	-	-	-	-	.	.
CN(C)C(CNC(=O)c1cc(S(=O)(=O)N(C)c2ccc(F)cc2)ccc1Cl)c1cccs1 (stereo unspecified)	-	-	-	-	14.6	-	-
CC(C)OCC1CO1 (stereo unspecified)	-	-	-	-	-	.	.
Clc1ccc(-n2c(SCc3cccc4ccccc34)nnc2-c2ccco2)cc1	.	-	-	.	14.5	-	-
Oc1ccc2nnc3c(Br)cnn3c2c1	-	-	-	-	17.1	-	-
CC(=O)c1cccc(N2C(=O)CC(N3CCN(S(=O)(=O)c4ccc(Cl)cc4)CC3)C2=O)c1 (stereo unspecified)	-	-	-	-	-	.	.
O=C(Nc1nccs1)C1CC(=O)N(Cc2ccco2)C1 (stereo unspecified)	-	-	-	-	-	.	.
C=CCNS(=O)(=O)c1ccc(OCC(=O)OC)cc1	-	-	-	-	15.6	-	-
